Our source for the IC50 values is ChEMBL document CHEMBL1134518, “5-(Tryptophyl)amino-1,3-dioxoperhydropyrido[1,2-c]pyrimidine-based potent and selective CCK(1)receptor antagonists: structure-activity relationship studies on the substituent at N2-position” (J Med Chem, 2001).

In assay [1] the target is T1, Gastrin/cholecystokinin type B receptor (Rattus norvegicus, UniProt P30553).
T1 sequence (P30553 whole entry): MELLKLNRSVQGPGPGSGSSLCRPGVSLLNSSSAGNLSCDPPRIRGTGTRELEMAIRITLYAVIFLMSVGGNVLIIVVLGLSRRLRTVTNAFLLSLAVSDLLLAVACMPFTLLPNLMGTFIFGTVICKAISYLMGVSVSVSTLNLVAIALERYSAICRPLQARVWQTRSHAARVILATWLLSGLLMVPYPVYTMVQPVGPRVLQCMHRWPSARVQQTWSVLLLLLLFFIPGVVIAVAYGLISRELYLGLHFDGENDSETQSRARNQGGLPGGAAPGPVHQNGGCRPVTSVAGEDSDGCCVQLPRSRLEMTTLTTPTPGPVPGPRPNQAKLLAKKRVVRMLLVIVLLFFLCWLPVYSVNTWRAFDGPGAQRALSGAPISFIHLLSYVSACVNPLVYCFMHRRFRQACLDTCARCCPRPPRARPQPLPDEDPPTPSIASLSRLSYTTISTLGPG
Description: Inhibition of [3H]pCCK-8 specific binding cholecystokinin type B receptor in rat cerebral cortex membranes. The assay is classed as cell membranes, Membrane. Summed up:
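Rat brain cortex homogenized in 50 mM Tris-HCl pH 7.4 with 5 mM MgCl2, centrifuged twice at 100 000g, 35 min, 4 °C. Membranes (0.45 mg protein/tube) incubated with 1 nM [3H]pCCK-8 plus bacitracin 0.2 mg/mL, 60 min, 25 °C. Seven test concentrations in triplicate, at least three experiments.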

The species entered for assay [2] is Rattus norvegicus. Nature of the assay: Inhibition of amylase release stimulated by CCK-8 (0.1 nM) in dispersed pancreatic acini. Type of assay: functional. Summed up: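 Pancreatic acini prepared by collagenase digestion (two 6 min incubations, 37 °C). Acini were suspended in theophylline/BSA-containing buffer and incubated 30 min, 37 °C, under O2 with 0.1 nM CCK-8 and increasing compound concentrations. Released amylase was measured as a percentage of acinar content. IC50 came from linear regression of % inhibition. Three to six experiments in duplicate.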

Assay [3] has as its target T2, Cholecystokinin receptor type A (Rattus norvegicus, UniProt P30551).
T2 sequence (P30551 whole entry): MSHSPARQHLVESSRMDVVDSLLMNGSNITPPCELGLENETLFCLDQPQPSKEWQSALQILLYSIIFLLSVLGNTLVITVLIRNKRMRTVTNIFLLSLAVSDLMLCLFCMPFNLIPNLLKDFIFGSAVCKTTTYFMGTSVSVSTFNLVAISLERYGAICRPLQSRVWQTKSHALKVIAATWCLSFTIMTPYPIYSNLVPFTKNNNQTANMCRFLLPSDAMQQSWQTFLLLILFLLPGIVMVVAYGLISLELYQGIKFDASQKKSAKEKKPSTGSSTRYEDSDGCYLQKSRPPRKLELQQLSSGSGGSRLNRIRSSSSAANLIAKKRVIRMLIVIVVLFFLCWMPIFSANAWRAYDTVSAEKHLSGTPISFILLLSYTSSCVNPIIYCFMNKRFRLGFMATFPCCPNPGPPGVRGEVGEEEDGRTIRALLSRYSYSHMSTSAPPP
Nature of the assay: Inhibition of [3H]pCCK-8 specific binding to cholecystokinin type A receptor in rat pancreas. Summed up:
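Rat pancreas homogenized in Pipes-HCl pH 6.5 with 30 mM MgCl2, centrifuged twice at 50 000g, 10 min, 4 °C. Membranes (0.2 mg protein/tube) incubated with 0.5 nM [3H]pCCK-8, 30 mM MgCl2, bacitracin and SBTI (0.2 mg/mL each), 120 min, 25 °C. Seven test concentrations in triplicate, at least three experiments.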

Turning to `Cc1ccc(N2C(=O)C[C@H]3[C@H](NC(=O)[C@H](Cc4c[nH]c5ccccc45)NC(=O)OC(C)(C)C)CCCN3C2=O)cc1`, the IC50 in assay [1] was over 10000 nM; in assay [2], 16.6 nM; in assay [3], 2.9 nM.
Consider `CC(C)(C)OC(=O)N[C@@H](Cc1c[nH]c2ccccc12)C(=O)N[C@H]1CCCN2C(=O)N(c3ccccc3)C(=O)C[C@H]12`, for which the IC50 in assay [1] was over 10000 nM; in assay [2] it was over 1000 nM; in assay [3], 628 nM.
The matching figures for `Cc1ccccc1N1C(=O)C[C@H]2[C@H](NC(=O)[C@H](Cc3c[nH]c4ccccc34)NC(=O)OC(C)(C)C)CCCN2C1=O`: over 10000 nM, 1.89 nM and 0.97 nM.
Regarding `COc1ccc(N2C(=O)CC3C(NC(=O)[C@H](Cc4c[nH]c5ccccc45)NC(=O)OC(C)(C)C)CCCN3C2=O)cc1` (some centres not stated), the figures for the IC50 in assay [1], in assay [2] and in assay [3] were over 10000 nM, 38.1 nM and 15.9 nM, respectively.

A word on the IC50: it is the point on the concentration scale where inhibition reaches its midpoint. Low readings indicate higher potency, high ones lower potency.
